{
  "source": "ChEMBL document CHEMBL4316643",
  "about": "“Sesquiterpenes from an Eastern African Medicinal Mushroom Belonging to the Genus Sanghuangporus” (J Nat Prod, 2019)",
  "key": {"[1]": {"test_system": "Micrococcus luteus", "test": "Antimicrobial activity against Micrococcus luteus DSM 1790 by serial dilution assay", "format": "functional"}, "[2]": {"test_system": "Staphylococcus aureus", "test": "Antimicrobial activity against Staphylococcus aureus DSM 346 by serial dilution assay", "format": "functional"}, "[3]": {"test_system": "Mucor hiemalis", "test": "Antimicrobial activity against Mucor hiemalis DSM 2656 by serial dilution assay", "format": "functional", "outline": "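Serial dilution MIC assay in 96-well plates using YM medium for the filamentous fungus; starting concentration 300 μg/mL.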"}, "[4]": {"test_system": "Mycolicibacterium smegmatis", "test": "Antimicrobial activity against Mycobacterium smegmatis DSM 43524 by serial dilution assay", "format": "functional"}, "[5]": {"test_system": "Bacillus subtilis", "test": "Antimicrobial activity against Bacillus subtilis DSM 10 by serial dilution assay", "format": "functional"}, "[6]": {"test_system": "L929", "test": "Cytotoxicity in mouse L929 cells", "format": "functional, cell-based", "outline": "(§1)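 In vitro cytotoxicity against mouse fibroblast L929 and HeLa-derived KB-3.1 cells; serial dilutions from a starting concentration of 37 μg/mL; IC50 determined.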"}, "[7]": {"test_system": "KB 3-1", "test": "Cytotoxicity in human KB 3.1 cells", "format": "functional, cell-based", "outline": "as §1"}, "[8]": {"conditions": "Mus musculus, L929, read-out: IC50"}, "[9]": {"conditions": "Homo sapiens, KB 3-1, read-out: IC50"}},
  "note": "The source made the active and inactive calls. The rule behind the calls is not given here.",
  "data": [
    {"compound": "C=C1CCCC(C)(C)[C@@H]1CC/C(=C/CO)CO", "values": [
      {"measurement": "MIC", "setting": "[1]", "value": 100, "unit": "µg/mL"},
      {"measurement": "MIC", "setting": "[2]", "value": 100, "unit": "µg/mL"},
      {"measurement": "MIC", "setting": "[3]", "value": 25, "unit": "µg/mL"},
      {"measurement": "MIC", "setting": "[4]", "value": "inactive"},
      {"measurement": "MIC", "setting": "[5]", "value": 100, "unit": "µg/mL"},
      {"measurement": "IC50", "setting": "[6]; [8]", "value": 118, "unit": "µM"},
      {"measurement": "IC50", "setting": "[7]; [9]", "value": 79.8, "unit": "µM"}
    ]},
    {"compound": "C=C1CCC[C@@](C)(C(=O)O)[C@@H]1CCc1ccoc1", "values": [
      {"measurement": "MIC", "setting": "[1]", "value": "inactive"},
      {"measurement": "MIC", "setting": "[2]", "value": "inactive"},
      {"measurement": "MIC", "setting": "[3]", "value": 50, "unit": "µg/mL"},
      {"measurement": "MIC", "setting": "[4]", "value": "inactive"},
      {"measurement": "MIC", "setting": "[5]", "value": 75, "unit": "µg/mL"},
      {"measurement": "IC50", "setting": "[6]; l929", "value": "Not Active"},
      {"measurement": "IC50", "setting": "[7]; [9]", "value": 141, "unit": "µM"}
    ]},
    {"compound": "CC1=CC[C@H]([C@@](C)(O)[C@@H](O)[C@@H](O)/C=C(\\C)C(=O)O)CC1", "values": [
      {"measurement": "MIC", "setting": "[1]", "value": "inactive"},
      {"measurement": "MIC", "setting": "[2]", "value": "inactive"},
      {"measurement": "MIC", "setting": "[3]", "value": "inactive"},
      {"measurement": "MIC", "setting": "[4]", "value": "inactive"},
      {"measurement": "MIC", "setting": "[5]", "value": "inactive"}
    ]},
    {"compound": "C=C1CCC[C@@](C)(CO)[C@@H]1CC/C(=C/CO)CO", "values": [
      {"measurement": "MIC", "setting": "[1]", "value": "inactive"},
      {"measurement": "MIC", "setting": "[2]", "value": "inactive"},
      {"measurement": "MIC", "setting": "[3]", "value": 50, "unit": "µg/mL"},
      {"measurement": "MIC", "setting": "[4]", "value": "inactive"},
      {"measurement": "MIC", "setting": "[5]", "value": "inactive"},
      {"measurement": "IC50", "setting": "[6]; l929", "value": "Not Active"},
      {"measurement": "IC50", "setting": "[7]; kb 3-1", "value": "Not Active"}
    ]},
    {"compound": "CN(C)[C@@H]1C(O)=C(C(N)=O)C(=O)[C@@]2(O)C(O)=C3C(=O)c4c(O)cccc4[C@@](C)(O)[C@H]3[C@H](O)[C@@H]12", "note": "[OXYTETRACYCLINE]", "values": [
      {"measurement": "MIC", "setting": "[1]", "value": 0.4, "unit": "µg/mL"},
      {"measurement": "MIC", "setting": "[2]", "value": 0.4, "unit": "µg/mL"}
    ]},
    {"compound": "CC1=CC[C@H]([C@@](C)(O)[C@@H](O)C/C=C(\\C)C(=O)O)CC1", "values": [
      {"measurement": "MIC", "setting": "[1]", "value": "inactive"},
      {"measurement": "MIC", "setting": "[2]", "value": "inactive"},
      {"measurement": "MIC", "setting": "[3]", "value": 50, "unit": "µg/mL"},
      {"measurement": "MIC", "setting": "[4]", "value": "inactive"},
      {"measurement": "MIC", "setting": "[5]", "value": "inactive"}
    ]},
    {"compound": "C/C(=C\\c1csc(C)n1)[C@@H]1C[C@@H]2O[C@]2(C)CCC[C@H](C)[C@H](O)[C@@H](C)C(=O)C(C)(C)[C@@H](O)CC(=O)O1", "note": "[PATUPILONE]", "values": [
      {"measurement": "IC50", "setting": "[6]; [8]", "value": 0.00275, "unit": "µM"},
      {"measurement": "IC50", "setting": "[7]; [9]", "value": "6.5e-05", "unit": "µM"}
    ]},
    {"compound": "O=C(O)/C=C/c1ccc(O)cc1", "note": "[COUMARIC ACID]", "values": [
      {"measurement": "MIC", "setting": "[1]", "value": "inactive"},
      {"measurement": "MIC", "setting": "[2]", "value": "inactive"},
      {"measurement": "MIC", "setting": "[3]", "value": 50, "unit": "µg/mL"},
      {"measurement": "MIC", "setting": "[4]", "value": "inactive"},
      {"measurement": "MIC", "setting": "[5]", "value": "inactive"},
      {"measurement": "IC50", "setting": "[6]; l929", "value": "Not Active"},
      {"measurement": "IC50", "setting": "[7]; kb 3-1", "value": "Not Active"}
    ]},
    {"compound": "C=C([C@H]1CC=C(C)CC1)[C@H](O)[C@@H](O)/C=C(\\C)C(=O)O", "values": [
      {"measurement": "MIC", "setting": "[1]", "value": "inactive"},
      {"measurement": "MIC", "setting": "[2]", "value": 100, "unit": "µg/mL"},
      {"measurement": "MIC", "setting": "[3]", "value": 100, "unit": "µg/mL"},
      {"measurement": "MIC", "setting": "[4]", "value": "inactive"},
      {"measurement": "MIC", "setting": "[5]", "value": "inactive"},
      {"measurement": "IC50", "setting": "[7]; [9]", "value": 173, "unit": "µM"}
    ]},
    {"compound": "C=C1CCC[C@@](C)(CO)[C@@H]1CCc1ccoc1", "values": [
      {"measurement": "MIC", "setting": "[5]", "value": 75, "unit": "µg/mL"},
      {"measurement": "IC50", "setting": "[6]; [8]", "value": 59.8, "unit": "µM"},
      {"measurement": "IC50", "setting": "[7]; [9]", "value": 27.8, "unit": "µM"}
    ]},
    {"compound": "O=C(O)c1cn(C2CC2)c2cc(N3CCNCC3)c(F)cc2c1=O", "note": "[CIPROFLOXACIN]", "values": [
      {"measurement": "MIC", "setting": "[5]", "value": 3.1, "unit": "µg/mL"}
    ]},
    {"compound": "NC[C@H]1O[C@H](O[C@H]2[C@H](O)[C@@H](O[C@H]3O[C@H](CO)[C@@H](O)[C@H](N)[C@H]3O)[C@H](N)C[C@@H]2N)[C@H](O)[C@@H](O)[C@@H]1O", "note": "[KANAMYCIN]", "values": [
      {"measurement": "MIC", "setting": "[4]", "value": 0.4, "unit": "µg/mL"}
    ]},
    {"compound": "NYSTATIN", "values": [
      {"measurement": "MIC", "setting": "[3]", "value": 16.7, "unit": "µg/mL"}
    ]}
  ]
}
